Measurements from different studies.
Each line is one published result; the experiments were not run side by side.
Target: Atypical kinase COQ8B, mitochondrial (COQ8B, Homo sapiens, UniProt Q96D53)
One construct used (Q96D53 1-544): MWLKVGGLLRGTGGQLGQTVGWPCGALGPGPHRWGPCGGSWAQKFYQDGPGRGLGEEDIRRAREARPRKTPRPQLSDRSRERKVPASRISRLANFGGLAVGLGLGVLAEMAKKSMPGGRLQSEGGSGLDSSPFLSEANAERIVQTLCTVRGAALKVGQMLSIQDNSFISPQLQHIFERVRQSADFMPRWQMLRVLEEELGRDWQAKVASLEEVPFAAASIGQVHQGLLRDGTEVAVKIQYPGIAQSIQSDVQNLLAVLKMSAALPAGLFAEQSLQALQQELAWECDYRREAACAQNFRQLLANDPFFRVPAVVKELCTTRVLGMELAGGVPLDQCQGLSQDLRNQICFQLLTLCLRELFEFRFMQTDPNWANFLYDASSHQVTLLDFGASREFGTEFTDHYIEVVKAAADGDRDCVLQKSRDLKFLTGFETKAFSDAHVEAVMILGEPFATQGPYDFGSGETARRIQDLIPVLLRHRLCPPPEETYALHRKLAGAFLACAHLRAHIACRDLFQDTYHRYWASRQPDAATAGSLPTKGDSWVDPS

| SMILES | effect on | technique | tested at | remaining binding [%] |
| --- | --- | --- | --- | --- |
| CC1CCCN1c1nccc(-c2cnn3ncccc23)n1 (stereo not shown) | binding |  | 1 µM | 68 |
| C[C@@H]1CN(c2cc(-c3n[nH]c4ccc(OC5(C)CC5)cc34)ncn2)C[C@H](C)O1 | cell-free assay | competition with immobilised ligand | 0.1 µM | 72 |
| O=C(NCCCN1CCOCC1)c1ccc(Nc2nccc(-c3cc4ccccc4s3)n2)cc1 | binding | competition with immobilised ligand | 1 µM | 62 |
| COc1cnc(Nc2cccc(S(N)(=O)=O)c2)nc1N1CCN(c2ccccc2)C(=O)C1 | binding | competition with immobilised ligand | 1 µM | 100 |
| CCN1CCN(Cc2ccc(C(=O)Nc3ccc(C)c(Oc4ccc5c(c4)CC(=O)N5)c3)cc2C(F)(F)F)CC1 | binding | competition with immobilised ligand | 1 µM | 80 |
| O=C(NCC1CCOCC1)c1n[nH]cc1NC(=O)c1c(F)cccc1F | binding | competition with immobilised ligand | 1 µM | 85 |
| CN(CCCC(F)(F)F)c1nccc(-c2cnn3ncccc23)n1 | binding |  | 1 µM | 84 |
| O=C(c1ccc(Nc2nccc(-c3cc4ccccc4s3)n2)cc1)N1CCC(N2CCCC2)CC1 | binding | competition with immobilised ligand | 1 µM | 90 |
| CCCCN(CCCC)C(=O)CN1C[C@@H](c2cc(OC)c3c(c2)OCO3)[C@H](C(=O)O)[C@H]1CC(C)(C)CCC | cell-free assay | competition with immobilised ligand | 1 µM | 80.2 |
| C[C@@H]1CCN(c2nccc(-c3cnn4ncccc34)n2)C1 | binding |  | 1 µM | 89 |
| CN(C(=O)c1ccccc1)c1cc(N(C)c2ccc3c(c2)CCc2ccc(C(=O)NCCN4CCOCC4)cc2C3=O)ccc1F | cell-free assay | competition with immobilised ligand | 1 µM | 100 |
| COc1ccnn2ncc(-c3ccnc(N(C)C)n3)c12 | binding |  | 1 µM | 96 |
| CNC(=O)[C@@H]1CC[C@@H](n2c(-c3ccc4cnccc4c3)nc3ccc(C(=O)NCc4cccc(C(N)=O)c4)cc32)C1 | binding | competition with immobilised ligand | 1 µM | 99 |
| CCS(=O)(=O)c1cc2cc(C[C@@](O)(CC(C)(C)c3ccc(F)cc3C(N)=O)C(F)(F)F)[nH]c2cn1 | cell-free assay | competition with immobilised ligand | 1 µM | 100 |
| FC(F)(F)Oc1cccc(-c2cnc3ccc(-c4ccncc4)nn23)c1 | cell-free assay | competition with immobilised ligand | 5 µM | 85 |
| Cc1cnc(Nc2ccc(C(=O)N3CCC(N4CCCC4)CC3)cc2)nc1-c1cc2ccccc2s1 | binding | competition with immobilised ligand | 1 µM | 34 |
| COCCOc1nc(-c2ccc(Cl)nc2)nc2c1CN(C(=O)c1ncn3ccccc13)CC2 | cell-free assay | competition with immobilised ligand | 0.1 µM | 100 |
| CN(C)c1ncc(F)c(-c2cnn3ncccc23)n1 | binding |  | 1 µM | 73 |
| CNC(=O)Nc1ccc2c(c1)[C@@]1(CC2)OC(=O)N(CC(=O)N(Cc2ccc(F)cc2)[C@@H](C)C(F)(F)F)C1=O | cell-free assay | competition with immobilised ligand | 1 µM | 95 |
| N[C@H]1CCN(c2nccc(-c3cnn4ncccc34)n2)C1 | binding |  | 1 µM | 74 |
| O=C(NCCCC1CCCCC1)c1ccc(CNC(=O)c2cnn(-c3ccccc3)c2C(F)(F)F)cc1 | cell-free assay | competition with immobilised ligand | 0.1 µM | 100 |
| C=CC(=O)N1CCC(C(=O)NCC(=O)N2CCN(c3nc(-c4cnc(N)nc4C(F)F)nc(N4CCOCC4)n3)CC2)CC1 | binding | competition with immobilised ligand | 1 µM | 100 |
